From ChEMBL document CHEMBL1139757, “Synthesis and evaluation of water-soluble docetaxel prodrugs-docetaxel esters of malic acid” (Bioorg Med Chem, 2007)
Values after ≈ are worked out from the molar mass of the structure shown.

What was measured:
[1] = Stability in PBS buffer at pH 7.4 after 48 hrs; format: physicochemical
[2] = organism: Homo sapiens; experiment: Stability in human plasma
[3] = system: A549; experiment: Cytotoxicity against human A549 cells by MTT assay; format: functional, cell-based
Summary of the method: (§1)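 Cells exposed to compound for 48 h. MTT then added (final 0.5 mg/ml in RPMI-1640) for a further 4 h at 37 °C. Formazan dissolved in DMSO and absorbance read at 570 nm. IC50 for 50% inhibition of viability derived by dose–effect analysis. Three replicate wells per point, each experiment run in triplicate.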

[4] = system: KB; experiment: Cytotoxicity against human KB cells by MTT assay; format: functional, cell-based; summary of the method: as §1
[5] = Solubility in water; format: physicochemical
Summary of the method: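 Compound suspended in water to 2 mg/mL, sonicated 15 min, then centrifuged at 13,000 rpm for 10 min. Supernatant quantified by reverse-phase HPLC with UV detection at 227 nm, taking extinction coefficients of prodrug and docetaxel as equal. Values are means of three experiments.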

[6] = system: MCF7; experiment: Cytotoxicity against human MCF7 cells by MTT assay; format: functional, cell-based; summary of the method: as §1
[7] = system: K562; experiment: Cytotoxicity against human K562 cells by MTT assay; format: functional, cell-based; summary of the method: as §1
[8] = system: H22; experiment: Antitumor activity against mouse H22 cells xenografted ICR mouse assessed as tumor growth inhibition at 10 mg/kg, ip once daily after 7 days; format: functional; settings: 168 h, route intraperitoneal
Summary of the method: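 Male ICR mice implanted s.c. in the armpit with H22 hepatoma cells (5 × 10⁶ per animal). Dosing began 24 h after implantation: ip once daily for 7 consecutive days at 5, 10 or 20 mg/kg. Saline served as negative control (20 mice), 10 mice per treated group. Tumors excised and weighed at day 8. Inhibition = (C − T)/C × 100 from mean tumor weights.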

Structure (SMILES) | half-life [1] | half-life [2] | IC50 [3] | IC50 [4] | solubility [5] | IC50 [6] | IC50 [7] | inhibition in vivo at 10 mg/kg [8]
CC(=O)O[C@@]12CO[C@@H]1C[C@H](O)[C@@]1(C)C(=O)[C@H](O)C3=C(C)[C@@H](OC(=O)[C@H](OC(=O)CC(O)C(=O)[O-])[C@@H](NC(=O)OC(C)(C)C)c4ccccc4)C[C@@](O)([C@@H](OC(=O)c4ccccc4)[C@H]21)C3(C)C.[Na+] (mixture of isomers) | > 24 h | 3 h | 3.5 µg/mL | 0.45 µg/mL | 620 µg/mL | 3.6 µg/mL | 1.5 µg/mL | 
CC(=O)O[C@@]12CO[C@@H]1C[C@H](O)[C@@]1(C)C(=O)[C@H](O)C3=C(C)[C@@H](OC(=O)[C@H](OC(=O)C[C@@H](O)C(=O)O)[C@@H](NC(=O)OC(C)(C)C)c4ccccc4)C[C@@](O)([C@@H](OC(=O)c4ccccc4)[C@H]21)C3(C)C | > 48 h | 4 h | > 50 µg/mL | > 50 µg/mL | 470 µg/mL (≈ 509 µM) | > 50 µg/mL | 0.85 µg/mL (≈ 0.92 µM) | 
CC(=O)O[C@@]12CO[C@@H]1C[C@H](OC(=O)CC(O)C(=O)O)[C@@]1(C)C(=O)[C@H](O)C3=C(C)[C@@H](OC(=O)[C@H](O)[C@@H](NC(=O)OC(C)(C)C)c4ccccc4)C[C@@](O)([C@@H](OC(=O)c4ccccc4)[C@H]21)C3(C)C (mixture of isomers) | > 48 h |  | > 50 µg/mL | > 50 µg/mL | 430 µg/mL | > 50 µg/mL | 0.069 µg/mL | 
CC(=O)O[C@@]12CO[C@@H]1C[C@H](OC(=O)CC(O)C(=O)O)[C@@]1(C)C(=O)[C@H](OC(=O)CC(O)C(=O)O)C3=C(C)[C@@H](OC(=O)[C@H](OC(=O)CC(O)C(=O)O)[C@@H](NC(=O)OC(C)(C)C)c4ccccc4)C[C@@](O)([C@@H](OC(=O)c4ccccc4)[C@H]21)C3(C)C (mixture of isomers) | > 48 h |  | > 50 µg/mL | > 50 µg/mL | 550 µg/mL | > 50 µg/mL | 17 µg/mL | 
CC(=O)O[C@@]12CO[C@@H]1C[C@H](O)[C@@]1(C)C(=O)[C@H](O)C3=C(C)[C@@H](OC(=O)[C@H](OC(=O)CC(O)C(=O)O)[C@@H](NC(=O)OC(C)(C)C)c4ccccc4)C[C@@](O)([C@@H](OC(=O)c4ccccc4)[C@H]21)C3(C)C (some centres undefined) | > 48 h | 4 h | > 50 µg/mL | 3.5 µg/mL (≈ 3.79 µM) | 470 µg/mL (≈ 509 µM) | 39.2 µg/mL (≈ 42.4 µM) | 9.5 µg/mL (≈ 10.3 µM) | 
CC(=O)O[C@@]12CO[C@@H]1C[C@H](O)[C@@]1(C)C(=O)[C@H](O)C3=C(C)[C@@H](OC(=O)[C@H](O)[C@@H](NC(=O)OC(C)(C)C)c4ccccc4)C[C@@](O)([C@@H](OC(=O)c4ccccc4)[C@H]21)C3(C)C.O.O.O [DOCETAXEL] |  |  | 1.4 µg/mL | 11.6 µg/mL |  | 3.3 µg/mL | 6.9 µg/mL | 46.3%
CC(=O)O[C@@]12CO[C@@H]1C[C@H](O)[C@@]1(C)C(=O)[C@H](O)C3=C(C)[C@@H](OC(=O)[C@H](OC(=O)C[C@H](O)C(=O)[O-])[C@@H](NC(=O)OC(C)(C)C)c4ccccc4)C[C@@](O)([C@@H](OC(=O)c4ccccc4)[C@H]21)C3(C)C.[Na+] | > 24 h | 3 h | > 50 µg/mL | > 50 µg/mL | 620 µg/mL | > 50 µg/mL | 38.1 µg/mL | 
CC(=O)O[C@@]12CO[C@@H]1C[C@H](O)[C@@]1(C)C(=O)[C@H](O)C3=C(C)[C@@H](OC(=O)[C@H](OC(=O)C[C@@H](O)C(=O)[O-])[C@@H](NC(=O)OC(C)(C)C)c4ccccc4)C[C@@](O)([C@@H](OC(=O)c4ccccc4)[C@H]21)C3(C)C.[Na+] | > 24 h | 3 h | > 50 µg/mL | > 50 µg/mL | 620 µg/mL | > 50 µg/mL | 18.8 µg/mL | 
CC(=O)O[C@@]12CO[C@@H]1C[C@H](O)[C@@]1(C)C(=O)[C@H](O)C3=C(C)[C@@H](OC(=O)[C@H](OC(=O)C[C@H](O)C(=O)O)[C@@H](NC(=O)OC(C)(C)C)c4ccccc4)C[C@@](O)([C@@H](OC(=O)c4ccccc4)[C@H]21)C3(C)C | > 48 h | 4 h | > 50 µg/mL | > 50 µg/mL | 470 µg/mL (≈ 509 µM) | > 50 µg/mL | 3.9 µg/mL (≈ 4.22 µM) | 
